Experimental data: ChEMBL document CHEMBL1156948, “Statistical molecular design of a focused salicylidene acylhydrazide library and multivariate QSAR of inhibition of type III secretion in the Gram-negative bacterium Yersinia” (Bioorg Med Chem, 2010)
Activity calls are given as the source filed them. How the calls were made is not given here.

Experiments:
[1] = tested on: Yersinia pseudotuberculosis YPIII; assay: Inhibition of T3S in Yersinia pseudotuberculosis YPIII expressing yopE-luxAB at 3.13 uM after 3 hrs by luciferase reporter gene assay
Outline: (§1)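 Strain YPIII pIB102 (yopE-luxAB) grown overnight at room temperature in BHI with 5 mM EGTA and 20 mM MgCl2 (calcium depletion), adjusted to OD600 0.088–0.095. Compound added from DMSO at 1.56–200 µM final (eight concentrations). Shaken 1 h at room temperature, then 2 h at 37 °C. Decanal added and light emission read immediately. Triplicates, repeated at least three times.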

[2] = tested on: Yersinia pseudotuberculosis YPIII; assay: Inhibition of T3S in Yersinia pseudotuberculosis YPIII expressing yopE-luxAB at 6.25 uM after 3 hrs by luciferase reporter gene assay; outline: as §1
[3] = tested on: Yersinia pseudotuberculosis YPIII; assay: Inhibition of T3S in Yersinia pseudotuberculosis YPIII expressing yopE-luxAB at 12.5 uM after 3 hrs by luciferase reporter gene assay; outline: as §1
[4] = tested on: Yersinia pseudotuberculosis YPIII; assay: Inhibition of T3S in Yersinia pseudotuberculosis YPIII expressing yopE-luxAB at 25 uM after 3 hrs by luciferase reporter gene assay; outline: as §1
[5] = tested on: Yersinia pseudotuberculosis YPIII; assay: Inhibition of T3S in Yersinia pseudotuberculosis YPIII expressing yopE-luxAB at 50 uM after 3 hrs by luciferase reporter gene assay; outline: as §1
[6] = tested on: Yersinia pseudotuberculosis YPIII; assay: Inhibition of T3S in Yersinia pseudotuberculosis YPIII expressing yopE-luxAB at 100 uM after 3 hrs by luciferase reporter gene assay; outline: as §1
[7] = tested on: Yersinia pseudotuberculosis YPIII; assay: Inhibition of T3S in Yersinia pseudotuberculosis YPIII expressing yopE-luxAB at 200 uM after 3 hrs by luciferase reporter gene assay; outline: as §1
[8] = tested on: Yersinia pseudotuberculosis; assay: Antibacterial activity against Yersinia pseudotuberculosis expressing pIB102 at 50 uM after 23 hrs by broth dilution assay; format: functional, organism-based
Outline: (§2)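 Wild-type pIB102 grown overnight in LB at room temperature, diluted to OD600 = 0.1 in LB with 2.5 mM CaCl2. Compound added from DMSO stock to final 50 and 100 µM. Incubated at 37 °C with absorbance at 595 nm read over 23 h.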

Escherichia coli [9] = assay: Antibacterial activity against Escherichia coli DH5[alpha] at 50 uM after 23 hrs by broth dilution assay; format: functional, organism-based
Outline: (§3)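 Overnight LB culture of E. coli DH5α grown at 37 °C, diluted to OD600 0.1 in LB with 2.5 mM CaCl2; compound added from DMSO stock to final 50 or 100 µM. Incubated at 37 °C with absorbance at 595 nm followed over 23 h.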

[10] = tested on: Yersinia pseudotuberculosis; assay: Antibacterial activity against Yersinia pseudotuberculosis expressing pIB102 at 100 uM after 23 hrs by broth dilution assay; format: functional, organism-based; outline: as §2
Escherichia coli [11] = assay: Antibacterial activity against Escherichia coli DH5[alpha] at 100 uM after 23 hrs by broth dilution assay; format: functional, organism-based; outline: as §3
[12] = tested on: Yersinia pseudotuberculosis YPIII; assay: Inhibition of T3S in Yersinia pseudotuberculosis YPIII expressing yopE-luxAB at 1.56 uM after 3 hrs by luciferase reporter gene assay; outline: as §1

Row | Compound | inhibition [1] | inhibition [2] | inhibition [3] | inhibition [4] | inhibition [5] | inhibition [6] | inhibition [7] | Activity [8] | Activity (Escherichia coli [9]) | Activity [10] | Activity (Escherichia coli [11]) | inhibition [12]
1 | COc1ccc(C(=O)N/N=C/c2cc(I)cc(I)c2O)cc1OC | 4% | 19% | 23% | 30% | 24% | 33% | 40% | inactive | inactive | inactive | inactive | –
2 | COc1cccc(/C=N/NC(=O)c2ccccc2[N+](=O)[O-])c1O | 19% | 14% | 12% | 19% | 32% | 68% | 94% | inactive | inactive | inactive | inactive | -5%
3 | COc1ccc(Br)c(C(=O)N/N=C/c2cc(C(C)(C)C)ccc2O)c1 | 0% | 6% | 26% | 18% | 33% | 22% | 20% | inactive | inactive | inactive | inactive | 3%
4 | O=C(N/N=C/c1cccc(F)c1O)c1cccc(C(F)(F)F)c1 | 3% | 5% | 14% | 30% | 32% | 48% | 65% | inactive | inactive | inactive | inactive | -10%
5 | COc1cc([N+](=O)[O-])cc(/C=N/NC(=O)c2ccncc2)c1O | 8% | 16% | 21% | 28% | 35% | 42% | 51% | inactive | inactive | inactive | inactive | –
6 | COc1cc(/C=N/NC(=O)c2cccc(C(F)(F)F)c2)c(O)c(OC)c1 | 10% | 21% | 24% | 39% | 66% | 74% | 75% | inactive | inactive | inactive | inactive | -10%
7 | CC(C)(C)c1ccc(O)c(/C=N/NC(=O)c2ccc(Br)cc2)c1 | 0% | 19% | 29% | 34% | 39% | 34% | 37% | inactive | inactive | inactive | inactive | 4%
8 | O=C(CCc1ccc(O)cc1)N/N=C/c1c(O)cc(O)cc1O | 18% | 20% | 23% | 25% | 29% | 36% | 46% | inactive | inactive | inactive | inactive | –
9 | COc1ccc(Br)c(C(=O)N/N=C/c2ccc(Cl)cc2O)c1 | 14% | 10% | 25% | 31% | 36% | 49% | 58% | inactive | inactive | inactive | inactive | –
10 | COc1cc(/C=N/NC(=O)COc2ccc([N+](=O)[O-])cc2)c(O)c(OC)c1 | -1% | 13% | 14% | 18% | 16% | 14% | -2% | inactive | inactive | inactive | inactive | –
11 | COc1ccc(/C=N/NC(=O)CCc2ccc(O)cc2)c(O)c1 | -1% | 4% | 16% | 12% | 22% | 45% | 88% | inactive | inactive | inactive | inactive | -2%
12 | O=C(CC12CC3CC(CC(C3)C1)C2)N/N=C/c1cc([N+](=O)[O-])cc([N+](=O)[O-])c1O | -5% | 1% | 10% | 6% | 18% | 20% | 13% | inactive | inactive | inactive | inactive | –
13 | COc1cc(Br)cc(/C=N/NC(=O)C(N)=O)c1O | -4% | 1% | 8% | 10% | 9% | 47% | 78% | inactive | inactive | inactive | inactive | –
14 | COc1ccc(C(=O)N/N=C/c2cc(F)cc(Cl)c2O)cc1OC | – | 6% | 0% | 10% | 38% | 56% | 64% | inactive | inactive | inactive | inactive | -10%
15 | O=C(N/N=C/c1cc([N+](=O)[O-])cc([N+](=O)[O-])c1O)c1ccc(Br)cc1 | -6% | 9% | 12% | 19% | 22% | 22% | 18% | inactive | inactive | inactive | inactive | –
16 | Cc1nnsc1C(=O)N/N=C/c1cc(F)cc(Cl)c1O | – | – | – | – | – | – | – | – | inactive | – | inactive | –
17 | COc1cccc(/C=N/NC(=O)c2cc(OC)c(OC)c(OC)c2)c1O | 14% | 17% | 15% | 20% | 43% | 65% | 68% | inactive | inactive | inactive | inactive | –
18 | CCN(CC)c1ccc(/C=N/NC(=O)COc2ccc(F)cc2)c(O)c1 | 11% | 17% | 23% | 35% | 54% | 58% | 50% | inactive | inactive | inactive | inactive | –
19 | COc1cccc(C(=O)N/N=C/c2cc(C(C)(C)C)cc(C(C)(C)C)c2O)c1 | 4% | 7% | 13% | 14% | 23% | 21% | 11% | inactive | inactive | inactive | inactive | –
20 | CC(C)(C)c1cc(/C=N/NC(=O)COc2ccc([N+](=O)[O-])cc2)c(O)c(C(C)(C)C)c1 | -2% | 7% | 14% | 12% | 18% | 18% | 4% | inactive | inactive | inactive | inactive | –
21 | O=C(COc1ccc(F)cc1)N/N=C/c1cc(I)cc(I)c1O | 0% | 15% | 18% | 21% | 30% | 36% | 44% | inactive | inactive | inactive | inactive | –
22 | COc1ccc(/C=N/NC(=O)C(N)=O)c(O)c1 | -6% | 4% | 8% | 13% | 73% | 94% | 97% | inactive | inactive | inactive | inactive | –
